For 18 compounds, inhibition in vivo, MLD and ED40 results are on record in ChEMBL document CHEMBL1126191, “New antiinflammatory agents. 2. 5-Phenyl-3H-imidazo[4,5-c][1,8]naphthyridin-4(5H)-ones: a new class of nonsteroidal antiinflammatory agents with potent activity like glucocorticoids” (J Med Chem, 1992).

For data set [1], the system named is Rattus norvegicus. Description: Antiinflammatory effect (oral administration), on zymosan-induced rat paw edema at 25 mg/kg. It counts as functional. The procedure, abridged:
(§1)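 Oral dosing in 5% arabic gum suspension to male Wistar rats (~150 g, n=5) 1 h before subplantar injection of 1% zymosan in saline into the hind paw. Paw volume was read by plethysmograph before dosing and 4 h after zymosan.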

Data set [2] concerns Rattus norvegicus. In words: Antiinflammatory effect (oral administration), on rat reversed passive Arthus reaction-induced paw edema at 5 mg/kg. In kind it is functional. In short, it runs like this: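 Reversed passive Arthus: male Wistar rats (~150 g, n=5) were dosed orally with compound in 5% arabic gum. Paw volume was measured by plethysmograph before dosing and 2 h after antigen. % inhibition was calculated vs controls, and ED50 came from log-dose linear regression.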

The subject of data set [3] is Rattus norvegicus. Description: Antiinflammatory effect in rat paw edema model following 50 mg/kg p.o. administration. In kind it is functional. Particulars: route oral.
Data set [4] concerns Rattus norvegicus. In words: Antiinflammatory effect of the compound(oral administration) on rat paw edema model(carrageenan-induced paw edema) at 50 mg/kg. In kind it is functional.
The subject of data set [5] is Mus musculus. In words: Acute lethal toxicity (peroral administration), determined by observing the mortality for 7 days after the administration in mouse. It counts as organism-based. To be noted: in vivo, po, 168 h. The procedure, abridged:
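Male dd mice of 20-25 g, three per group, given compound by mouth once. Mortality followed for 7 days, and the minimum lethal dose (MLD) was recorded in mg/kg po.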

Data set [6] concerns Rattus norvegicus. In words: Oral dose required for antiinflammatory effect on zymosan induced rat paw edema. In kind it is functional. The procedure, abridged: as §1

One may read the inhibition in vivo as the drop in the measured response relative to a control, in per cent. With `O=c1c2c(ncn2Cc2ccccc2Cl)c2cccnc2n1-c1ccccc1`, in data set [1], the inhibition in vivo at 25 mg/kg was determined as 27.3%. In data set [2], the inhibition in vivo at 5 mg/kg was 20.8%. Further, the inhibition in vivo at 50 mg/kg in data set [3] turned out to be 14.9%.
With `CCN(CC)CCCn1cnc2c3cccnc3n(-c3ccccc3)c(=O)c21`, in data set [1], the inhibition in vivo at 25 mg/kg stood at 17.4%. In addition, the inhibition in vivo at 5 mg/kg in data set [2] was determined as 11.1%. Besides, the inhibition in vivo at 50 mg/kg in data set [3] came out at 7.2%.
Take `O=c1c2c(ncn2CCCN2CCOCC2)c2cccnc2n1-c1ccccc1`: in data set [1], the inhibition in vivo at 25 mg/kg amounted to 22.4%. Besides, in data set [2], the inhibition in vivo at 5 mg/kg is -3.5%. The inhibition in vivo at 50 mg/kg in data set [4] turned out to be 9.7%.
On to `Cn1cnc2c3cccnc3n(-c3ccccc3)c(=O)c21`, for which the inhibition in vivo at 5 mg/kg in data set [2] is 45%. Also, in data set [4], the inhibition in vivo at 50 mg/kg amounted to 40%. The compound further displayed an MLD in data set [5] of 100 mg/kg.
Regarding `O=c1c2c(ncn2Cc2ccc(Cl)cc2)c2cccnc2n1-c1ccccc1`, the inhibition in vivo at 25 mg/kg in data set [1] was 42.8%. For the same compound, in data set [2], the inhibition in vivo at 5 mg/kg was 15.1%. The compound also returned an ED40 in data set [6] of 20.3 mg/kg. Besides, the inhibition in vivo at 50 mg/kg in data set [3] worked out at 21.3%. In data set [5], this compound displayed an MLD above 300 mg/kg.
On to `CC(C)n1cnc2c3cccnc3n(-c3ccccc3)c(=O)c21`, for which the inhibition in vivo at 25 mg/kg in data set [1] is 62.4%. The inhibition in vivo at 5 mg/kg in data set [2] turned out to be 13.3%. The compound further displayed an ED40 in data set [6] of 12.7 mg/kg. The inhibition in vivo at 50 mg/kg in data set [3] was found to be 43.1%. In addition, the MLD in data set [5] was 200 mg/kg.
For the compound `O=c1c2ncn(Cc3ccccc3)c2c2cccnc2n1-c1ccccc1`, the inhibition in vivo at 25 mg/kg in data set [1] stood at 4.7%. The inhibition in vivo at 5 mg/kg in data set [2] came to 1.5%. In data set [5], this compound returned an MLD above 300 mg/kg.
For `CC(c1ccccc1)n1cnc2c3cccnc3n(-c3ccccc3)c(=O)c21` (stereo not given), the inhibition in vivo at 25 mg/kg in data set [1] came to 1.6%. In data set [2], the inhibition in vivo at 5 mg/kg amounted to 14.9%. Besides, the inhibition in vivo at 50 mg/kg in data set [3] was 3.5%. Further, the MLD in data set [5] is above 300 mg/kg.
Regarding `O=C(O)Cn1cnc2c3cccnc3n(-c3ccccc3)c(=O)c21`, the inhibition in vivo at 25 mg/kg in data set [1] was 5.1%. For the same compound, the inhibition in vivo at 5 mg/kg in data set [2] was determined as 3.3%. For the same compound, the inhibition in vivo at 50 mg/kg in data set [3] was 10.8%.
Regarding `CC(C)n1cnc2c(=O)n(-c3ccccc3)c3ncccc3c21`, the inhibition in vivo at 5 mg/kg in data set [2] was determined as 32%. Besides, in data set [5], the MLD was above 300 mg/kg.
Turning to `Oc1c2ncnc-2c2cccnc2n1-c1ccccc1`, the inhibition in vivo at 5 mg/kg in data set [2] worked out at 15.4%. The compound further returned an MLD in data set [5] above 300 mg/kg.
Take `Cc1ccc(C)c(Cn2cnc3c4cccnc4n(-c4ccccc4)c(=O)c32)c1`: the inhibition in vivo at 25 mg/kg in data set [1] amounted to 10.1%. The inhibition in vivo at 5 mg/kg in data set [2] is -3.5%. The inhibition in vivo at 50 mg/kg in data set [3] is 1.2%.
As to `O=c1c2c(ncn2C/C=C/c2ccccc2)c2cccnc2n1-c1ccccc1`, in data set [1], the inhibition in vivo at 25 mg/kg was 34.2%. Further, the inhibition in vivo at 5 mg/kg in data set [2] turned out to be 17.5%. Further, the inhibition in vivo at 50 mg/kg in data set [3] was found to be 26.3%. Moreover, the MLD in data set [5] was above 300 mg/kg.
Turning to `CCn1cnc2c(=O)n(-c3ccccc3)c3ncccc3c21`, in data set [1], the inhibition in vivo at 25 mg/kg stood at 13.5%. Further, the inhibition in vivo at 5 mg/kg in data set [2] stood at 3.5%. Moreover, the MLD in data set [5] is above 300 mg/kg.
With `CCOC(=O)Cn1cnc2c3cccnc3n(-c3ccccc3)c(=O)c21`, the inhibition in vivo at 25 mg/kg in data set [1] is 5%. Also, in data set [2], the inhibition in vivo at 5 mg/kg came out at 9.9%. In addition, in data set [4], the inhibition in vivo at 50 mg/kg was determined as 23.1%.
`O=c1c2c(ncn2Cc2cccc([N+](=O)[O-])c2)c2cccnc2n1-c1ccccc1`: the inhibition in vivo at 25 mg/kg in data set [1] worked out at 35.7%. In data set [2], the inhibition in vivo at 5 mg/kg worked out at 43.9%. The inhibition in vivo at 50 mg/kg in data set [3] worked out at 33.1%.
As for `O=c1c2c(ncn2Cc2ccc([N+](=O)[O-])cc2)c2cccnc2n1-c1ccccc1`, in data set [1], the inhibition in vivo at 25 mg/kg came to 45.6%. For the same compound, the inhibition in vivo at 5 mg/kg in data set [2] is 22.2%. The ED40 in data set [6] came to 3.5 mg/kg. Moreover, in data set [3], the inhibition in vivo at 50 mg/kg was found to be 35.9%. In data set [5], this compound returned an MLD above 300 mg/kg.
With `Cc1nc2c3cccnc3n(-c3ccccc3)c(=O)c2n1Cc1ccccc1`, in data set [1], the inhibition in vivo at 25 mg/kg came out at 19.2%. Moreover, in data set [2], the inhibition in vivo at 5 mg/kg is 6.5%. For the same compound, the inhibition in vivo at 50 mg/kg in data set [4] is 4.7%.
